The values that follow come from ChEMBL document CHEMBL4265973, “Broad-spectrum antibacterial amphiphilic aminoglycosides: A new focus on the structure of the lipophilic groups extends the series of active dialkyl neamines” (Eur J Med Chem, 2018).

For data set [1], the system named is Pseudomonas aeruginosa. Kind of data set: Antibacterial activity against Pseudomonas aeruginosa ATCC 27853 by microdilution assay. The format is functional. In outline: (§1)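 Broth microdilution per CLSI recommendations, using a fresh culture in cation-adjusted Mueller-Hinton broth (CA-MHB) and a starting inoculum of 10^6 cells; the MIC is the value read.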
(In broth dilution the organism is exposed to a series of concentrations in liquid medium.)

For another data set, the system named is Klebsiella pneumoniae. Kind of data set: Antibacterial activity against Klebsiella pneumoniae 700603 by microdilution assay. The format is functional. In outline:
as §1

Data set [2] concerns Staphylococcus aureus. Kind of data set: Antibacterial activity against Staphylococcus aureus ATCC 25923 by microdilution assay. The class given is functional. In outline:
(§2)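 Broth microdilution MIC per CLSI recommendations, fresh culture in cation-adjusted Mueller-Hinton broth, starting inoculum 10^6 cells.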

Data set [3] deals with Escherichia coli. Kind of data set: Antibacterial activity against Escherichia coli PAZ505H8101 harboring AAC6'-1B by microdilution assay. The format is functional. The procedure, abridged: as §2
The nature of data set [4]: Cytotoxicity against mouse J774 cells assessed as cell viability at 30 uM after 24 hrs by MTT assay relative to control. The class given is cell-based. Particulars: J774 cells, read-out: Activity. The procedure, abridged:
(§3)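 Murine J774 macrophages are exposed for 24 h to compound at 10 or 30 µM, then given 0.2 mg/mL MTT for 1 h. The reaction is stopped with DMSO and OD read at 570 nm; viability is metabolic activity as % of control. The number of independent experiments is given per value.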
On the technique in general: Tetrazolium dyes change colour on reduction, which living cells bring about.

Data set [5] in a line: Cytotoxicity against mouse J774 cells assessed as cell viability at 10 uM after 24 hrs by MTT assay relative to control. The format is cell-based. Conditions: J774 cells, read-out: Activity. In outline:
as §3

The test system of data set [6] is Escherichia coli. Kind of data set: Antibacterial activity against Escherichia coli L8058.1 harboring ANT2'-1A by microdilution assay. The format is functional. In outline:
as §2

The test system of data set [7] is Pseudomonas aeruginosa. Kind of data set: Antibacterial activity against Pseudomonas aeruginosa PA406 harboring triABC deletion mutant by microdilution assay. The class given is functional. The procedure, abridged:
as §2

Data set [8] concerns Pseudomonas aeruginosa. Kind of data set: Antibacterial activity against Pseudomonas aeruginosa PA22 harboring surexp MexXY by microdilution assay. The class given is functional. In outline: as §2
In data set [9] the test system is Staphylococcus aureus. Kind of data set: Antibacterial activity against Staphylococcus aureus SA-1 expressing NorA pump by microdilution assay.
The test system of data set [10] is Escherichia coli. Kind of data set: microbe, parasite or virus in culture. Conditions: ATCC 25922.
The subject of data set [11] is Staphylococcus aureus. Kind of data set: Antibacterial activity against methicillin-resistant Staphylococcus aureus ATCC 33592 by microdilution assay. The format is functional. The procedure, abridged: as §2
Data set [12] deals with Acinetobacter lwoffii. Kind of data set: Antibacterial activity against Acinetobacter lwoffii ATCC 17925 by microdilution assay. The class given is functional. In outline:
as §1

The test system of data set [13] is Acinetobacter lwoffii. Kind of data set: Antibacterial activity against Acinetobacter lwoffii AI.88-483 harboring APH3'-6A by microdilution assay. The format is functional. In outline:
as §2

The subject of data set [14] is Pseudomonas aeruginosa. Kind of data set: Antibacterial activity against Pseudomonas aeruginosa FO3 harboring AAC6'-2A by microdilution assay. The class given is functional. The procedure, abridged:
as §2

In brackets after ≈: the same amount, converted by molar mass.

Take `CCCCCCCO[C@@H]1[C@@H](N)[C@@H](O[C@H]2[C@H](O)[C@@H](O)[C@H](N)C[C@@H]2N)O[C@H](CN)[C@H]1O`: the MIC against Pseudomonas aeruginosa [1], against Klebsiella pneumoniae, with Staphylococcus aureus [2], against Escherichia coli [3], with Escherichia coli [6] and against Pseudomonas aeruginosa [7] was > 128 mg/L each time. Besides, the MIC with Pseudomonas aeruginosa [8] was > 128 mg/L; against Staphylococcus aureus [9], > 128 mg/L; in the data set with Escherichia coli [10], > 128 mg/L; in the data set with Staphylococcus aureus [11], > 128 mg/L; in the data set on Acinetobacter lwoffii [12] it was 64 mg/L (≈ 152 µM); against Acinetobacter lwoffii [13], > 128 mg/L. Moreover, the MIC with Pseudomonas aeruginosa [14] is > 128 mg/L. Further, the viability at 24 h, 30 µM in [4] was determined as 70.2%. In addition, the viability at 24 h, 10 µM in [5] was 77.5%.

For the compound `NC[C@@H]1O[C@H](O[C@H]2[C@@H](O)[C@H](O[C@@H]3[C@@H](O)[C@H](N)C[C@H](N)[C@H]3O[C@H]3O[C@H](CN)[C@@H](O)[C@H](O)[C@H]3N)O[C@@H]2CO)[C@H](N)[C@@H](O)[C@@H]1O` [FRAMYCETIN], the MIC in the data set with Pseudomonas aeruginosa [1] was 64 mg/L (≈ 104 µM); against Klebsiella pneumoniae, 4 to 8 mg/L (≈ 6.51 to 13 µM); in the data set with Staphylococcus aureus [2], 1 to 2 mg/L (≈ 1.63 to 3.25 µM); with Escherichia coli [3] it was 4 mg/L (≈ 6.51 µM); in the data set with Escherichia coli [6], 1 mg/L (≈ 1.63 µM); with Pseudomonas aeruginosa [7], 2 to 4 mg/L (≈ 3.25 to 6.51 µM). Besides, the MIC was 32 to 64 mg/L (≈ 52.1 to 104 µM) in the data set on Pseudomonas aeruginosa [8]; 0.5 to 1 mg/L (≈ 0.813 to 1.63 µM) against Staphylococcus aureus [9]; 2 mg/L (≈ 3.25 µM) against Escherichia coli [10]; > 128 mg/L against Staphylococcus aureus [11]; < 0.25 mg/L in the data set with Acinetobacter lwoffii [12]; 64 to 128 mg/L (≈ 104 to 208 µM) in the data set with Acinetobacter lwoffii [13]. Moreover, the MIC against Pseudomonas aeruginosa [14] amounted to 128 mg/L (≈ 208 µM).

With `CCCCCCCCCCCO[C@@H]1[C@@H](N)[C@@H](O[C@H]2[C@H](O)[C@@H](OCCCCCCCCCCC)[C@H](N)C[C@@H]2N)O[C@H](CN)[C@H]1O`, the MIC in the data set with Pseudomonas aeruginosa [1] amounted to 16 mg/L (≈ 25.4 µM); with Klebsiella pneumoniae, 32 mg/L (≈ 50.7 µM); against Staphylococcus aureus [2], 8 mg/L (≈ 12.7 µM); in the data set with Escherichia coli [3], 16 mg/L (≈ 25.4 µM); with Escherichia coli [6], 16 mg/L (≈ 25.4 µM); against Pseudomonas aeruginosa [7], 16 mg/L (≈ 25.4 µM). In addition, the MIC amounted to 16 mg/L (≈ 25.4 µM) in the data set with Pseudomonas aeruginosa [8]; 8 mg/L (≈ 12.7 µM) with Staphylococcus aureus [9]; 4 mg/L (≈ 6.34 µM) against Escherichia coli [10]; 64 mg/L (≈ 101 µM) against Staphylococcus aureus [11]; 32 mg/L (≈ 50.7 µM) against Acinetobacter lwoffii [12]; 32 mg/L (≈ 50.7 µM) with Acinetobacter lwoffii [13]. The same compound showed an MIC against Pseudomonas aeruginosa [14] of 16 mg/L (≈ 25.4 µM). Further, the viability at 24 h, 30 µM in data set [4] worked out at 14.1%. In data set [5], the viability at 24 h, 10 µM came to 81.7%.

For the compound GENTAMICIN, the MIC in the data set on Pseudomonas aeruginosa [1] was 1 mg/L; with Klebsiella pneumoniae, 4 to 8 mg/L; against Staphylococcus aureus [2], 0.25 to 0.5 mg/L; with Escherichia coli [3] it was 1 mg/L; with Escherichia coli [6], 64 mg/L; in the data set on Pseudomonas aeruginosa [7], < 0.25 mg/L. For the same compound, the MIC against Pseudomonas aeruginosa [8] is 4 mg/L; in the data set with Staphylococcus aureus [11], 1 mg/L; against Acinetobacter lwoffii [12], < 0.25 mg/L; against Acinetobacter lwoffii [13] it was 2 mg/L; with Pseudomonas aeruginosa [14], > 128 mg/L.

Turning to `CCCCCCCCCCCO[C@@H]1[C@@H](N)[C@@H](O[C@H]2[C@H](O)[C@@H](O)[C@H](N)C[C@@H]2N)O[C@H](CN)[C@H]1O`, the MIC in the data set with Pseudomonas aeruginosa [1] was > 128 mg/L; with Klebsiella pneumoniae, > 128 mg/L; in the data set on Staphylococcus aureus [2], 16 mg/L (≈ 33.6 µM); with Escherichia coli [3], 32 mg/L (≈ 67.1 µM); against Escherichia coli [6], 32 mg/L (≈ 67.1 µM); with Pseudomonas aeruginosa [7], 4 to 8 mg/L (≈ 8.39 to 16.8 µM). In addition, the MIC in the data set with Pseudomonas aeruginosa [8] is > 128 mg/L; against Staphylococcus aureus [9] it was 16 mg/L (≈ 33.6 µM); against Escherichia coli [10], 64 mg/L (≈ 134 µM); in the data set with Staphylococcus aureus [11] it was 16 mg/L (≈ 33.6 µM); against Acinetobacter lwoffii [12], 32 mg/L (≈ 67.1 µM); against Acinetobacter lwoffii [13], > 128 mg/L. In addition, in the data set on Pseudomonas aeruginosa [14], the MIC was > 128 mg/L. Further, in data set [4], the viability at 24 h, 30 µM came to 77.1%. In addition, in data set [5], the viability at 24 h, 10 µM was determined as 81.8%.

For the compound `NCC[C@H](O)C(=O)N[C@@H]1C[C@H](N)[C@@H](O[C@H]2O[C@H](CN)[C@@H](O)[C@H](O)[C@H]2O)[C@H](O)[C@H]1O[C@H]1O[C@H](CO)[C@@H](O)[C@H](N)[C@H]1O` [AMIKACIN], the MIC in the data set on Pseudomonas aeruginosa [1] was 2 to 4 mg/L (≈ 3.42 to 6.83 µM); with Klebsiella pneumoniae it was 1 mg/L (≈ 1.71 µM); in the data set on Staphylococcus aureus [2], 4 mg/L (≈ 6.83 µM); against Escherichia coli [3] it was 64 mg/L (≈ 109 µM); in the data set on Escherichia coli [6], 8 mg/L (≈ 13.7 µM); against Pseudomonas aeruginosa [7] it was 1 mg/L (≈ 1.71 µM). The MIC with Pseudomonas aeruginosa [8] is 8 mg/L (≈ 13.7 µM); against Staphylococcus aureus [9] it was 2 mg/L (≈ 3.42 µM); in the data set with Escherichia coli [10], 4 mg/L (≈ 6.83 µM); in the data set on Staphylococcus aureus [11], 8 to 16 mg/L (≈ 13.7 to 27.3 µM); in the data set with Acinetobacter lwoffii [12], < 0.25 mg/L; in the data set on Acinetobacter lwoffii [13] it was 128 mg/L (≈ 219 µM). Moreover, in the data set on Pseudomonas aeruginosa [14], the MIC was found to be 8 mg/L (≈ 13.7 µM).
